Lmaj promast: inhibitors of Leishmania major promastigote growth | inhibition, % at 10 µM | 9% of 200,000 active | AID 1063 | Leishmania major promastigotes, resazurin fluorescence viability;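 further: promastigotes grown with compound for 44 hours at 28 °C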
Diaph inh CS: inhibits diaphorase or chemically oxidizes, flagging diaphorase assay artifacts; diaphorase resazurin-to-resorufin fluorescence, NADH, 16 min; bacterial (C. kluyveri) enzyme, not human; inhibition, % at 20 µM; 0.69% of 190,000 active;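 active means primary screen inhibition at 20 µM above a set limit, cut at about 50% in these data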;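 further: plate controls were DMSO with full reaction for no effect and wells lacking NADH for full effect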
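Assay system – diaphorase enzyme from Clostridium kluyveri · Amount – diaphorase 0.14 U/mL (working solution) · Times – reaction incubation of 16 min at room temperature · Controls – No-NADH positive control and DMSO neutral control · Signal – resorufin fluorescence 544/590 nm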
WT yeast gro inh: growth inhibition of WT yeast, mitochondrial fusion screen; mitochondrial fusion phenotypic screen, WT strain; inhibition, % at 10 µM; 2.1% of 190,000 active; in the data active means inhibition above about 58%; tested in S. cerevisiae
Diaphorase act: counter-screen for diaphorase-based assays: diaphorase activators and chemical reducers; Diaphorase/resazurin coupled assay, resorufin fluorescence, 16 min; active compounds read high; 1 = vehicle wells, 0 = NADH-free wells; activation factor at 20 µM; 0.005% of 190,000 active;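 active means diaphorase activity raised at least twofold by the compound at 20 µM; inactive means activation factor below 2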
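Material: Purified diaphorase enzyme from Clostridium kluyveri | Buffer or medium: 50 mM HEPES pH 7.4 with 4.542 mM MgCl2, 0.005% Tween 20 | Times: 16 min enzyme reaction, ambient temperature | Signal: Red resorufin fluorescence at 544/590 nm excitation/emission | Measure: Increased resorufin signal from activators or reducing compounds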
G6PDH counter: L. mesenteroides G6PDH inhibition counter-screen; inhibition, % at 5 µM; Purified L. mesenteroides G6PDH, diaphorase/resazurin coupled fluorescence, 45 min; 0.12% of 200,000 active
Starred values were filed as active, the others as inactive. Hits are enriched below; roughly 11% of the tested compounds scored in any of these assays. Unless noted, no stated cut-off is given here; in the data, active means inhibition above about 50%; inactive means the rest.

For CCOC(C(=O)OCC(O)CN(CC)CC)(c1ccccc1)c1ccccc1 (stereo unspecified) the results were Lmaj promast 100*, Diaph inh CS 15, WT yeast gro inh -11, Diaphorase act 0.9 and G6PDH counter 6.
CSc1ccc(CNC(C)C(O)c2ccccc2)cc1 (stereo unspecified) was read as Lmaj promast 84*, Diaph inh CS -1, WT yeast gro inh 18, Diaphorase act 1 and G6PDH counter 13.
OC(CNC1CCCCC1)C(F)(F)F (stereo unspecified) was read as Lmaj promast -4, Diaph inh CS 3, WT yeast gro inh 5, Diaphorase act 1 and G6PDH counter -2.
Screening C=CCN1C(=O)NC(=O)/C(=C/c2ccc(OC)c(CSc3ccccn3)c2)C1=O returned Lmaj promast -5, Diaph inh CS 2, WT yeast gro inh -13, Diaphorase act 1 and G6PDH counter 4.
For O=C1NC(=O)N(CCc2ccc(F)cc2)C(=O)/C1=C\C=C\c1ccccc1 the results were Lmaj promast 100*, Diaph inh CS 16, WT yeast gro inh -11, Diaphorase act 0.8 and G6PDH counter 5.
For Fc1ccc2c(c1)nnn2C1CCN(Cc2ccccc2)CC1 the results were Lmaj promast 75*, Diaph inh CS -6, WT yeast gro inh 0, Diaphorase act 1.1 and G6PDH counter 3.
For O=C(COc1ccccc1)N1CCN(CCN2C(=O)c3cccc4cccc(c34)C2=O)CC1 the results were Lmaj promast 58*, Diaph inh CS 10, WT yeast gro inh 17, Diaphorase act 0.9 and G6PDH counter 6.
`CS(=O)(=O)NCc1nnc2n1-c1ccc(Cl)cc1C(c1ccccc1)=NC2` gave Lmaj promast -7, Diaph inh CS 6, WT yeast gro inh -2, Diaphorase act 0.9 and G6PDH counter -4.
Screening Cc1ccc(CN(Cc2ccccc2)C(=S)NCC(=O)N2CCC3(CC2)OCCO3)o1 returned Lmaj promast 12, Diaph inh CS 14, WT yeast gro inh 10, Diaphorase act 0.9 and G6PDH counter 4.
`COC(=O)C(O)(c1ccc(N(C)S(=O)(=O)c2ccccc2)cc1)C(F)(F)F` (stereo unspecified) gave Lmaj promast 100*, Diaph inh CS 25, WT yeast gro inh -6, Diaphorase act 0.8 and G6PDH counter 4.
CN1CCN(c2ccc(S(=O)(=O)C(F)(F)F)cc2[N+](=O)[O-])CC1 was read as Lmaj promast 51*, Diaph inh CS 10, WT yeast gro inh -1, Diaphorase act 0.9 and G6PDH counter -5.
O=Cc1cn(Cc2cccc(F)c2)c2ccccc12 was read as Lmaj promast 59*, Diaph inh CS -2, WT yeast gro inh -14, Diaphorase act 1 and G6PDH counter 2.
Cc1ccc(OCC(=O)N2CCN(C3CCC(c4ccccc4)CC3)CC2)cc1 (stereo unspecified) was read as Lmaj promast 57*, Diaph inh CS 15, WT yeast gro inh -26, Diaphorase act 0.8 and G6PDH counter 18.
`CCc1ccc(-c2nn(Cc3ccccc3)cc2C=O)cc1` gave Lmaj promast 18, Diaph inh CS 16, WT yeast gro inh 20, Diaphorase act 0.8 and G6PDH counter 6.
`O=C(COc1ccccc1F)N1CCN(CCN2C(=O)c3cccc4cccc(c34)C2=O)CC1` gave Lmaj promast 44, Diaph inh CS 6, WT yeast gro inh 0, Diaphorase act 0.9 and G6PDH counter -1.
Screening Oc1ccc(CC2CC3CCN2CC3)cc1O (stereo unspecified) returned Lmaj promast -3, Diaph inh CS 53*, WT yeast gro inh -11, Diaphorase act 0.5 and G6PDH counter 40.
Screening OC12Oc3ccccc3C=C1N1CCC2CC1 (stereo unspecified) returned Lmaj promast -4, Diaph inh CS -4, WT yeast gro inh 13, Diaphorase act 1 and G6PDH counter 5.
For CC1CCCN(CC(=O)N2CCCc3ccccc32)C1 (stereo unspecified) the results were Lmaj promast -3, Diaph inh CS 15, WT yeast gro inh 8, Diaphorase act 0.8 and G6PDH counter 4.
`CCOc1ccc(Cl)cc1CNCCc1ccc(F)cc1` gave Lmaj promast 65*, Diaph inh CS 1, WT yeast gro inh -1, Diaphorase act 1 and G6PDH counter -4.
For CN1CCN(c2ccc(S(C)(=O)=O)cc2[N+](=O)[O-])CC1 the results were Lmaj promast 54*, Diaph inh CS -6, WT yeast gro inh -20, Diaphorase act 1.1 and G6PDH counter 7.

Bioassay records deposited in PubChem BioAssay by several laboratories.
